Compound activity as filed in PubChem BioAssay.
Hits are enriched below; roughly 1.9% of the tested compounds scored in any of these assays.
b-catenin transl: modulators of beta-catenin nuclear translocation; HeLa beta-catenin nuclear translocation, immunofluorescence imaging; AID 1665; actives 0.3% (n = 190,000); nuclear translocation activity, % at 5 µM;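 active = nuclear translocation activity above 50% at 5 µM, with a well cell count of 50 or more; inconclusive = wells under 50 cells across six images, flagged as toxic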;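 note: per-cell ratio of nuclear to cytoplasmic median beta-catenin stain intensity; plate controls were DMSO negative control for no effect and GSK-3 inhibitor IX positive control for full effect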
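Assay system: human HeLa cells, native beta-catenin; doses: 5 µM primary, 0.02–20 µM confirmation; incubation: compound treatment 24 h, 37°C, 5% CO2; technique: fluorescence imaging of beta-catenin antibody stain plus DAPI; measure: % activation, nuclear-to-cytoplasmic median beta-catenin signal ratio per cell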
MT stabilize HCS: microtubule stabilization, imaging screen. HeLa tubulin immunostaining HCS, 24 h; share of cells brighter than vehicle mean+2SD. % tubulin-high responders, % at 10 µM. actives 0.83% (n = 200,000). AID 2205;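 active = plate Z-score above 3 for both tubulin-high and condensed-nucleus cell shares, with cell loss under 80%, at 10 µM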;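 note: anti alpha tubulin signal scored within the nucleus-defined area of each cell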
ROMK mod: human ROMK K+ channel modulation, primary screen; P48048; Tet-inducible ROMK, thallium flux fluorescence; actives lie on both sides; AID 1918; B-score at 10 µM; actives 2% (n = 130,000);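 active = signal ratio slope over the read window, or its plate-corrected B-score, at least 3 SD from the plate mean, either direction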;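 note: B-score of the F/F0 ratio slope over 7 to 12 s after thallium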
Target sequence (P48048 whole entry, looked up): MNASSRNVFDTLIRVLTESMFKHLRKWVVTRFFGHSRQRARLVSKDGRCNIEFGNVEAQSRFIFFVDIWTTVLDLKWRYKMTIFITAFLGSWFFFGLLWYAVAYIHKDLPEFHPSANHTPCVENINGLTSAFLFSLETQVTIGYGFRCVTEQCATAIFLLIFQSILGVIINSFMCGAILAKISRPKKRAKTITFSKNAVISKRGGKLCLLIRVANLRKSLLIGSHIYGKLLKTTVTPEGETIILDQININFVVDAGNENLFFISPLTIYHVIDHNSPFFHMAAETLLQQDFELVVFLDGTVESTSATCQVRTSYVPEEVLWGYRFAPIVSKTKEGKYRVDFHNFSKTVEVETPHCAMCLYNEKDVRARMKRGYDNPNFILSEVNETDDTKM
ROMK hit retest: human ROMK channel modulation, retest confirmation; shares compounds with ROMK mod; actives 54% (n = 3,000); ROMK thallium flux, fluorescence ratio; hits give low values; normalized thallium flux (F/F0 slope) at 10 µM;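 active = Flux at 10 µM at least 3 SD below or above vehicle control mean in one or both replicates; inconclusive = no clear call, values can overlap the other calls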
* marks the source's active call; other numbers are inactive results; ? = inconclusive; . = not tested or not shown.

SMILES	b-catenin transl	MT stabilize HCS	ROMK mod	ROMK hit retest
C=CCN1C(=O)/C(=C/c2ccc(N3CCOCC3)o2)C(=O)NC1=S	1	3	.	.
CCN(CC)P(c1n(C)cc[n+]1C)N(CC)CC	0	3	0.29	.
O=C(N/N=C/c1c(O)n(Cc2ccccc2)c(=O)[nH]c1=O)c1ccccc1O	0	11	1.6	.
CCCCCSc1cc(OC)c(CCNC)cc1OC	-2	2	-3.6*	.
CCCCCCCSc1cc(OC)c(CCNC)cc1OC	1	46	-3.1	.
C=CCN1C(=O)NC(=O)/C(=C/c2cnc(SC)nc2)C1=O	2	2	.	.
OC(COCc1ccc(Cl)cc1)CN1CC=C(c2ccccc2)CC1 (stereo unspecified)	-1	4	-3.3*	0.06*
CN(N)N=Nc1nc2c([nH]1)c(=O)n(C)c(=O)n2C	3	.	.	.
O=C(Nc1nccs1)C(Cl)(Cl)Cl	1	2	-1.1	.
CC(=O)NC(Cc1ccc(N(CCCl)CCCl)cc1)C(=O)NC(CC(C)C)C(=O)O (stereo unspecified)	1	2	-0.17	.
CCCCC1(CCCC)C(=O)NC(=Nc2cccc(C)c2)NC1=O	1	4	.	0.052*
Cc1cc(C)c(Cn2c(C(=O)O)c(C=O)c3ccccc32)c(C)c1	0	2	0.19	.
O=c1[nH]c(=O)n(-c2ccccc2)c(O)c1/C=C1/C(c2ccccc2)=Nc2ccccc21	80*	31*	-5.4*	0.055*
Cc1ccc(OCC(=O)N2CCN(CC3CC4C=CC3C4)CC2)cc1 (stereo unspecified)	1	3	-2.1*	0.067*
CCN(CC)c1ccc(/C=C/[N+](=O)[O-])cc1	-3	2	.	.
C1=C(c2c[nH]c3ccccc23)CCN(Cc2ccccc2)C1	0	2	-3.7*	0.05*
CCN1CCC2(CC1)NC(=O)c1ccccc1O2	0	4	0.49	.
Cc1cc(NC(=O)CCl)on1	2	2	0.01	.
O=C(c1cc2c(s1)CCCC2)N1CCC2(CC1)OCCO2	.	3	.	.
CN1CC=C(c2c[nH]c3ccccc23)CC1	4	5	.	.
CCCCn1c(O)c(C(CC)=Nc2ccc(OCC)cc2)c(=O)[nH]c1=O	-5	4	0.13	.
CC(C)(C)C(=O)NC1CCSC1=O (stereo unspecified)	0	4	-0.83	.
CN1CCN(Cc2cc(C(C)(C)C)c(O)c(C(C)(C)C)c2)CC1	.	3	-0.29	.
CS(=O)(=O)N1CCN(C(=N)N[N+](=O)[O-])CC1	0	4	-2.6*	0.081
O=C1/C(=C\c2cc3c(cc2Br)OCO3)N2CCC1CC2	4	1	-2	.
SMILES	b-catenin transl	MT stabilize HCS	ROMK mod	ROMK hit retest
CC(C)(C)c1cc([N+](=O)[O-])cc(C(C)(C)C)c1O	0	7	.	0.081
C=CCN1C(=O)NC(=O)/C(=C/c2cc3c4c(c2)CCCN4CCC3)C1=O	2	6	-4.3*	0.056*
COc1ccc(CCNCc2ccc(SC)cc2)cc1	.	4	.	0.062*
C=CCn1c(O)c(/C=C2/C=CC=N2)c(=O)[nH]c1=O	-3	7	.	.
O=C(c1ccc2c(c1)ncn2C1CCCCCC1)N1CCC2(CC1)OCCO2	4	6	.	.
COc1cc(/C=C/[N+](=O)[O-])ccc1O	-2	4	-7*	0.051*
Cc1ccc(-c2nc3ccccc3c(=O)n2-c2cccc(O)c2)cc1	-1	2	0.038	.
NC1=NC(=O)C(c2ccccc2)O1 (stereo unspecified)	-1	.	.	.
CCN1CCN(Cc2ccc(OC(F)(F)F)cc2)CC1	-1	3	.	.
Cc1cccc(OP(=O)(Oc2ccccc2)OC(c2ccccc2)C(F)(F)F)c1 (stereo unspecified)	-1	2	-0.48	.
CC(C)NC(C)C(=O)C12CC3CC(CC(C3)C1)C2 (stereo unspecified)	.	3	1.6*	?
Cc1cccn2c(=O)c3cc(C(=O)N4CCC5(CC4)OCCO5)n(C)c3nc12	41	34*	5.3*	0.094
CCN(CC)c1ccc(C=C2C(=O)N(C)C(=S)N(C)C2=O)o1	.	2	-1.1	.
O=c1[nH]c(=O)n(C2CCCCC2)c(O)c1/C=C/C=Nc1ccccc1	0	.	.	.
COc1ccc(CCNCc2ccc(F)cc2)cc1OC	-3	2	-0.43	.
O=C1C2CCN(CC2)C1Cc1ccc(OCc2ccccc2)cc1 (stereo unspecified)	-6	4	-0.98	.
COC1CC(OC2CCC3(C)C(CCC4C3CCC3(C)C(C5=CC(=O)OC5)C(OC(C)=O)CC43O)C2)OC(C)C1OC1OC(COC2OC(CO)C(O)C(O)C2O)C(O)C(O)C1O (stereo unspecified)	10	.	.	?
O=P(Nc1ccccc1)(Nc1ccccc1)Oc1ccc(Cl)cc1	-3	3	2	.
Cn1cccc1/C=C1/C(=O)NC(=O)N(C(C)(C)C)C1=O	1	.	4.2*	0.082
CCN(CC)c1ccc(/C=C2\C(=O)NC(=S)N(C)C2=O)o1	-1	.	-6.3*	0.028*
CC(=O)N(C1=NCCCS1)c1ccc(Cl)cc1	.	3	.	.
O=c1[nH]c(=O)n(Cc2ccccc2Cl)c(O)c1/C=C1/C=CC=N1	-1	29*	2.6*	?
Cc1ccsc1C(=O)C1CCCN(Cc2cnc(N3CCCC3)s2)C1 (stereo unspecified)	-1	0	-0.02	.
C[C@@H]1O[C@@H](O[C@H]2C[C@@H](O)[C@]3(CO)[C@H]4[C@H](O)C[C@]5(C)[C@@H](C6COC(=O)C6)CC[C@]5(O)[C@@H]4CC[C@]3(O)C2)[C@H](O)[C@H](O)[C@H]1O (stereo partly specified)	.	10	.	0.064*
C=CCn1c(O)c(/C=N/NC(=O)CCCC)c(=O)[nH]c1=S	-4	3	0.84	.
SMILES	b-catenin transl	MT stabilize HCS	ROMK mod	ROMK hit retest
O=C1CN=C(c2cccs2)c2c(sc3c2CCCC3)N1	1	54*	.	.
Cc1nn(Cc2c(Cl)cccc2Cl)c(Cl)c1C(=O)O	-4	6	-0.57	.
CCc1cccc(C)c1NC(=S)N1CC2CC(C1)c1cccc(=O)n1C2 (stereo unspecified)	0	5	.	.
CN1CCC(OC(=O)C2c3ccccc3Oc3ccccc32)CC1	2	4	-1.2	.
CCOc1ccc2oc(C(=O)NN3C(C)CCCC3C)c(C)c2c1 (stereo unspecified)	0	5	0.18	.
Cn1cc(C(=O)NP(=O)(N2CCOCC2)N2CCOCC2)c2ccccc21	-2	6	-0.8	.
CCCCCCOc1ccc(CN2CCN(CC)CC2)cc1	.	2	-3.9*	0.06*
O=C1NC(=O)N(c2ccccc2)C(=O)/C1=C\c1ccccc1[N+](=O)[O-]	0	.	-0.96	.
CC(C)(C)NC(=S)/N=C(\N)N[N+](=O)[O-]	-2	5	-0.018	.
COc1ccccc1N(CC(=O)NC1CCCC1)C(=O)c1cnn(C(C)C)c1	-3	4	.	.
COC(=O)C(O)(c1ccc(N(C)C(=O)OC(C)C)cc1)C(F)(F)F (stereo unspecified)	.	3	.	.
O=C(COc1ccccc1)N1CCN(CC2CC3C=CC2C3)CC1 (stereo unspecified)	-2	4	.	.
Cc1cc(C=O)c(C)n1C1CC1	-1	3	0.057	.
